# Assay results gathered from unrelated publications.
# Lines come from different studies, so protocols differ.
# MMP13: Collagenase 3 (MMP13, Homo sapiens, UniProt P45452)
# ADORA2B: Adenosine receptor A2b (ADORA2B, Homo sapiens, UniProt P29275)
# HTR4: 5-hydroxytryptamine receptor 4 (HTR4, Homo sapiens, UniProt Q13639)
SMILES,target,read-out,action,method,cells,notes,Ki [nM]
COC(=O)c1ccc(CSc2nc3c(c(=O)[nH]2)CCC3)cc1,MMP13,enzyme activity,inhibitor,,,,1500
OC[C@@]12C[C@@H]1[C@@H](n1cnc3c(NC(C4CCCC4)C4CCCC4)nc(Cl)cc31)[C@H](O)[C@@H]2O,"Beta-3 adrenergic receptor (ADRB3, Homo sapiens, UniProt P13945)",cell-free assay,,radioligand,,,4700
CCCCN1CCCn2c1nc1c2c(=O)n(C)c(=O)n1C,ADORA2B,ligand displacement,,radioligand,,cell membranes,> 10000
Cc1c(-c2ccccc2)oc2c(C(=O)OCCN3CCCCC3)cccc2c1=O,HTR4,cell-free assay,,radioligand,,cell membranes,> 10000
CCCCCCCCCCCCCC#CC(=O)O,"Fatty acid synthase (Plasmodium falciparum, UniProt Q965D7)",enzyme activity,inhibitor,,,,4750
CCCC(C)N1CCCn2c1nc1c2c(=O)n(C)c(=O)n1C (stereo not shown),ADORA2B,ligand displacement,,radioligand,,cell membranes,> 10000
CCCCN1CCC(COC(=O)c2ccc(N)c(OCF)c2)CC1,HTR4,ligand displacement,,radioligand,,,0.8
C=CCN1CCCn2c1nc1c2c(=O)n(C)c(=O)n1C,ADORA2B,ligand displacement,,radioligand,,cell membranes,> 10000
COc1ccc(CCCn2ncc3c2nc(N)n2nc(-c4ccco4)nc32)cc1,"Adenosine receptor A1 (Mus musculus, UniProt Q60612)",ligand displacement,,radioligand,,cell membranes,765
Nc1ncnc2c1ncn2[C@@H]1O[C@H](COP(=O)(O)OP(=O)(O)O)[C@@H](O)[C@H]1O,"nod (Drosophila melanogaster, UniProt P18105)",enzyme activity,inhibitor,,,,~2000
C[C@H]1CN(C2COC2)CCN1c1ccc(Nc2cc(-c3ccnc(N4CCn5c(cc6c5CC(C)(C)C6)C4=O)c3CO)cn(C)c2=O)nc1,"Solute carrier organic anion transporter family member 1B1 (SLCO1B1, Homo sapiens, UniProt Q9Y6L6)",transporter uptake,inhibitor,,HEK293,,1940
C[C@]12CCC(=O)C=C1CC[C@@H]1[C@@H]2[C@@H](O)C[C@@]2(C)[C@H]1CC[C@]2(O)C(=O)CO,"G-protein coupled estrogen receptor 1 (GPER1, Homo sapiens, UniProt Q99527)",ligand displacement,,radioligand,,,4400
CC(C)N1CCCn2c1nc1c2c(=O)n(C)c(=O)n1C,ADORA2B,ligand displacement,,radioligand,,cell membranes,> 10000
Oc1nc(SCc2ccc(Cl)cc2)nc2c1CCC2,MMP13,enzyme activity,inhibitor,,,,3300
N=C(N)N1CCC[C@H]1c1nc(-c2ccc(CCC3CCCCC3)c(C(F)(F)F)c2)no1,"Sphingosine kinase 2 (Sphk2, Mus musculus, UniProt Q9JIA7)",enzyme activity,inhibitor,,,,110
CCCCn1c(=O)c2[nH]c(C34CC5CC(CC3C5)C4)nc2n(CCCO)c1=O,ADORA2B,ligand displacement,,radioligand,,cell membranes,48.6
